In ChEMBL document CHEMBL1165950, “Design and synthesis of new potent anticancer pyrazoles with high FLT3 kinase inhibitory selectivity” (Bioorg Med Chem, 2010):

Columns and labels:
Assay type in all cases: functional
HCT-15 = assay: Cytotoxicity against human HCT15 cells assessed as cell growth at 100 nM after 48 hrs by sulforhodamine B assay; details: HCT-15, 48 h, read-out: Activity
SK-MEL-2 = assay: Cytotoxicity against human SK-MEL-2 cells assessed as cell growth at 100 nM after 48 hrs by sulforhodamine B assay; details: SK-MEL-2, 48 h, read-out: Activity
[1] = Cytotoxicity against human Hs 578T cells assessed as cell growth at 0.001 uM after 48 hrs by sulforhodamine B assay; details: read-out: Activity
MDA-MB-231 [2] = assay: Cytotoxicity against human MDA-MB-231 cells assessed as cell growth at 100 nM after 48 hrs by sulforhodamine B assay; details: MDA-MB-231, 48 h, read-out: Activity
EKVX = assay: Cytotoxicity against human EKVX cells assessed as cell growth at 1 uM after 48 hrs by sulforhodamine B assay; details: read-out: Activity
NCI-H23 [3] = assay: Cytotoxicity against human NCI-H23 cells assessed as cell growth at 1 uM after 48 hrs by sulforhodamine B assay; details: NCI-H23, 48 h, read-out: Activity
TK-10 = assay: Cytotoxicity against human TK10 cells assessed as cell growth at 10 uM; details: read-out: Activity
Procedure, shortened: (§1)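 NCI-60 screen: cells grown in RPMI 1640 with 5% FBS and 2 mM L-glutamine, plated at 5000–40,000 cells/well according to doubling time, and preincubated 24 h at 37 °C, 5% CO2. The single 10 µM dose (DMSO stock) was added, then incubated 48 h. Cells were TCA-fixed and stained with 0.4% SRB, read at 515 nm, and growth % calculated against time-zero and control plates.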

COLO 205 = assay: Cytotoxicity against human COLO205 cells assessed as cell growth at 1 uM after 48 hrs by sulforhodamine B assay; details: COLO 205, 48 h, read-out: Activity
Procedure, shortened: (§2)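 NCI-60 five-dose screen. Cells were grown in RPMI 1640 with 5% FBS and 2 mM L-glutamine, plated at 5000–40,000 cells/well and preincubated for 24 h. Time-zero plates were TCA-fixed. DMSO-solubilized drug was added at five concentrations (10-fold or ½-log serial dilutions) for 48 h at 37 °C, 5% CO2. Cells were TCA-fixed, stained with 0.4% SRB and read at 515 nm. Percent growth used time-zero, control and test absorbances.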

SNB-75 [4] = assay: Cytotoxicity against human SNB75 cells assessed as cell growth at 1 uM after 48 hrs by sulforhodamine B assay; details: SNB-75, 48 h, read-out: Activity
A549 [5] = assay: Cytotoxicity against human A549 cells assessed as cell growth at 0.01 uM after 48 hrs by sulforhodamine B assay; details: A549, 48 h, read-out: Activity; procedure, shortened: as §2
[6] = Growth inhibition of human NCI60 cells at 10 uM after 48 hrs by sulforhodamine B assay relative to control; details: NCI60, 48 h, read-out: GI
Procedure, shortened: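 Single-dose NCI screen at 10 µM across the 60-line panel, 48 h exposure at 37 °C after a 24 h preincubation. Adherent cells were fixed with cold TCA and stained with 0.4% SRB, and absorbance was read at 515 nm. Inhibition % was taken as 100 minus growth %, and the mean across all lines was reported.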

SNB-75 [7] = assay: Cytotoxicity against human SNB75 cells assessed as cell growth at 0.01 uM after 48 hrs by sulforhodamine B assay; details: SNB-75, 48 h, read-out: Activity
SK-MEL-28 = assay: Cytotoxicity against human SK-MEL-28 cells assessed as cell growth at 0.01 uM after 48 hrs by sulforhodamine B assay; details: SK-MEL-28, 48 h, read-out: Activity
786-0 = assay: Cytotoxicity against human 786-0 cells assessed as cell growth at 0.01 uM after 48 hrs by sulforhodamine B assay; details: 786-0, 48 h, read-out: Activity; procedure, shortened: as §2
KM12 = assay: Cytotoxicity against human KM12 cells assessed as cell growth at 0.001 uM after 48 hrs by sulforhodamine B assay; details: KM12, 48 h, read-out: Activity
SW-620 = assay: Cytotoxicity against human SW620 cells assessed as cell growth at 0.001 uM after 48 hrs by sulforhodamine B assay; details: SW-620, 48 h, read-out: Activity
IGROV-1 = assay: Cytotoxicity against human IGROV1 cells assessed as cell growth at 0.001 uM after 48 hrs by sulforhodamine B assay; details: IGROV-1, 48 h, read-out: Activity
A549 [8] = assay: Growth inhibition of human A549 cells after 48 hrs by sulforhodamine B assay; details: A549, 48 h
Procedure, shortened: (§3)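 NCI five-dose SRB assay in RPMI 1640 with 5% FBS and 2 mM L-glutamine. Cells were preincubated 24 h, then exposed 48 h at 37 °C to five concentrations (10-fold or half-log serial dilutions from DMSO stocks). TCA fixation, SRB staining, and absorbance at 515 nm followed. IC50 was taken where [(Ti−Tz)/(C−Tz)]×100 = 50, with Tz as time-zero cell density.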

SK-MEL-5 = assay: Growth inhibition of human SK-MEL-5 cells after 48 hrs by sulforhodamine B assay; details: SK-MEL-5, 48 h; for CC50: read-out: LC50 (the source's name)
Procedure, shortened: (§4)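 NCI 60-cell screen, five-dose mode. Cells grown in RPMI 1640 with 5% FBS and 2 mM L-glutamine and plated at 5000-40,000 cells/well according to doubling time. After 24 h preincubation, a Tz plate was TCA-fixed. Five concentrations (10-fold or 1/2 log dilutions) were applied for 48 h at 37 °C. SRB staining read at 515 nm. IC50 taken from [(Ti-Tz)/(C-Tz)]×100 = 50.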

BT-549 [9] = assay: Cytotoxicity against human BT549 cells assessed as cell growth at 0.01 uM after 48 hrs by sulforhodamine B assay; details: BT-549, 48 h, read-out: Activity; procedure, shortened: as §2
HOP-62 = assay: Cytotoxicity against human HOP62 cells assessed as cell growth at 100 nM after 48 hrs by sulforhodamine B assay; details: HOP-62, 48 h, read-out: Activity
UO-31 = assay: Growth inhibition of human UO31 cells after 48 hrs by sulforhodamine B assay; details: UO-31, 48 h; for CC50: read-out: LC50 (the source's name); procedure, shortened: as §4
BT-549 [10] = assay: Growth inhibition of human BT549 cells after 48 hrs by sulforhodamine B assay; details: BT-549, 48 h; for CC50: read-out: LC50 (the source's name); procedure, shortened: as §3
A549 [11] = assay: Cytotoxicity against human A549 cells assessed as cell growth at 10 uM; details: read-out: Activity
Procedure, shortened: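 Single-dose NCI-60 screen at 10 µM. Cells were grown in RPMI 1640 with 5% FBS and 2 mM L-glutamine, then treated for 48 h at 37 °C. Protein was measured by SRB staining with absorbance at 515 nm. Percentage growth was recorded, and inhibition percentage was calculated as 100 minus growth percentage.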

NCI-H23 [12] = assay: Cytotoxicity against human NCI-H23 cells assessed as cell growth at 10 uM; details: read-out: Activity; procedure, shortened: as §1
NCI-H522 = assay: Cytotoxicity against human NCI-H522 cells assessed as cell growth at 10 uM; details: read-out: Activity; procedure, shortened: as §1
MDA-MB-231 [13] = assay: Cytotoxicity against human MDA-MB-231 cells assessed as cell growth at 10 uM after 48 hrs by sulforhodamine B assay; details: MDA-MB-231, 48 h, read-out: Activity

Structure (SMILES) | growth at 0.1 µM (HCT-15) | growth at 0.1 µM (SK-MEL-2) | growth at 0.001 µM [1] | growth at 0.1 µM (MDA-MB-231 [2]) | growth at 1 µM (EKVX) | growth at 1 µM (NCI-H23 [3]) | growth at 10 µM (TK-10) | growth at 1 µM (COLO 205) | growth at 1 µM (SNB-75 [4]) | growth at 0.01 µM (A549 [5]) | inhibition of growth at 10 µM [6] | growth at 0.01 µM (SNB-75 [7]) | growth at 0.01 µM (SK-MEL-28) | growth at 0.01 µM (786-0) | growth at 0.001 µM (KM12) | growth at 0.001 µM (SW-620) | growth at 0.001 µM (IGROV-1) | GI50 (A549 [8]) | LC50 (A549 [8]) | TGI (A549 [8]) | also measured
Cc1cc(O)cc(-c2nn(CC#N)cc2-c2ccnc(-c3ccc(N(C)C)cc3)c2)c1 | 90% | 112% | 98% | 84% | 29% | 24% | 52.5% | -59% | -22% | 91% | 65.3% | 75% | 94% | 88% | 91% | 99% | 107% | 4.18 µM | > 100 µM | 54.5 µM | GI50 (SK-MEL-5): 1.99 µM; TGI (SK-MEL-5): 5.75 µM; CC50 (SK-MEL-5): 22.9 µM; growth at 0.01 µM (BT-549 [9]): 91%; growth at 0.1 µM (HOP-62): 80%; GI50 (UO-31): 3.23 µM; TGI (UO-31): 32.5 µM; CC50 (UO-31): > 100 µM; GI50 (BT-549 [10]): 2.77 µM; TGI (BT-549 [10]): 12.1 µM; CC50 (BT-549 [10]): > 100 µM; growth at 10 µM (A549 [11]): 39%; growth at 10 µM (NCI-H23 [12]): 35.9%; growth at 10 µM (NCI-H522): 14.5%; growth at 10 µM (MDA-MB-231 [13]): -21%
COc1cc(C)cc(-c2nn(CC#N)cc2-c2ccnc(-c3ccc(N(C)C)cc3)c2)c1 | 15% | 50% | 103% | 52% | 28% | 15% | 34.7% | -74% | -12% | 97% | 92.3% | 98% | 102% | 96% | 93% | 98% | 103% | 0.583 µM | > 100 µM | 483 µM | GI50 (SK-MEL-5): 0.269 µM; TGI (SK-MEL-5): 0.672 µM; CC50 (SK-MEL-5): 24 µM; growth at 0.01 µM (BT-549 [9]): 100%; growth at 0.1 µM (HOP-62): 16%; GI50 (UO-31): 0.619 µM; TGI (UO-31): 98.7 µM; CC50 (UO-31): > 100 µM; GI50 (BT-549 [10]): 1.62 µM; TGI (BT-549 [10]): 7.33 µM; CC50 (BT-549 [10]): > 100 µM; growth at 10 µM (A549 [11]): 21.1%; growth at 10 µM (NCI-H23 [12]): -3.77%; growth at 10 µM (NCI-H522): -14.9%; growth at 10 µM (MDA-MB-231 [13]): 4%
COc1cc(C)cc(-c2nn(CC#N)cc2-c2ccc(-c3cccc(C(C)=O)c3)nc2)c1 | 69% | 88% | 84% | 85% | 24% | 17% | 27.3% | -55% | -20% | 87% | 78.7% | 83% | 93% | 97% | 99% | 96% | 106% | 3.87 µM | > 100 µM | 30.8 µM | GI50 (SK-MEL-5): 1.54 µM; TGI (SK-MEL-5): 6.79 µM; CC50 (SK-MEL-5): 39.8 µM; growth at 0.01 µM (BT-549 [9]): 90%; growth at 0.1 µM (HOP-62): 82%; GI50 (UO-31): 3.18 µM; TGI (UO-31): 58.2 µM; CC50 (UO-31): > 100 µM; GI50 (BT-549 [10]): 2.73 µM; TGI (BT-549 [10]): 15.1 µM; CC50 (BT-549 [10]): > 100 µM; growth at 10 µM (A549 [11]): 38.8%; growth at 10 µM (NCI-H23 [12]): 25.1%; growth at 10 µM (NCI-H522): -3.15%; growth at 10 µM (MDA-MB-231 [13]): 1%
